In paper PMC9727797 (Molecular Biology of the Cell, 2022):

What was measured:
[1] = molecular target: T1, KIF15-N420 (Homo sapiens, UniProt Q9NS87); assay: Enzyme-coupled ATPase assay, concentration response; type: biochemical; conditions: 2 mM ATP, 5 μM microtubules
T1 sequence (Q9NS87 1-420 limits assumed): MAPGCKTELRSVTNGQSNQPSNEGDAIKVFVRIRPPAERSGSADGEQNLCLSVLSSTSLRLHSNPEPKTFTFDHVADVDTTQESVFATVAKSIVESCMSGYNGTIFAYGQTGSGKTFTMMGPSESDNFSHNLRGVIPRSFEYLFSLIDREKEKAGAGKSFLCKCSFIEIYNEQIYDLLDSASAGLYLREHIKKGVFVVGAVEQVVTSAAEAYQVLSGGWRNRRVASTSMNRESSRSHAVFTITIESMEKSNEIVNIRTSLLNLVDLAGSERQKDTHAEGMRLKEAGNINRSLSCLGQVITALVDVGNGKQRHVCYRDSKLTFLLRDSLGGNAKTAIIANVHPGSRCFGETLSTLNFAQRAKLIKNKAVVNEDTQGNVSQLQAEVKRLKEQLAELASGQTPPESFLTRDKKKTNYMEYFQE
Summary of the method: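 Concentration response used the same NADH-coupled KIF15-N420 reaction (A340, 25°C), with 2 mM ATP and 5 μM microtubules at every test-compound concentration. Eight compound concentrations were tested. Curves were built from repeated measurements plotted as mean ± SEM.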

[2] = test system: HeLa cells; assay: Preanaphase spindle monopolarity, parental HeLa cells; type: cell-based
[3] = molecular target: T2, Eg5 (Homo sapiens, UniProt P52732); assay: Microtubule gliding assay, Eg5; type: biochemical; conditions: 24 µM Munesib-1 or 100 µM Fift-IN
T2 sequence (P52732 1-1056): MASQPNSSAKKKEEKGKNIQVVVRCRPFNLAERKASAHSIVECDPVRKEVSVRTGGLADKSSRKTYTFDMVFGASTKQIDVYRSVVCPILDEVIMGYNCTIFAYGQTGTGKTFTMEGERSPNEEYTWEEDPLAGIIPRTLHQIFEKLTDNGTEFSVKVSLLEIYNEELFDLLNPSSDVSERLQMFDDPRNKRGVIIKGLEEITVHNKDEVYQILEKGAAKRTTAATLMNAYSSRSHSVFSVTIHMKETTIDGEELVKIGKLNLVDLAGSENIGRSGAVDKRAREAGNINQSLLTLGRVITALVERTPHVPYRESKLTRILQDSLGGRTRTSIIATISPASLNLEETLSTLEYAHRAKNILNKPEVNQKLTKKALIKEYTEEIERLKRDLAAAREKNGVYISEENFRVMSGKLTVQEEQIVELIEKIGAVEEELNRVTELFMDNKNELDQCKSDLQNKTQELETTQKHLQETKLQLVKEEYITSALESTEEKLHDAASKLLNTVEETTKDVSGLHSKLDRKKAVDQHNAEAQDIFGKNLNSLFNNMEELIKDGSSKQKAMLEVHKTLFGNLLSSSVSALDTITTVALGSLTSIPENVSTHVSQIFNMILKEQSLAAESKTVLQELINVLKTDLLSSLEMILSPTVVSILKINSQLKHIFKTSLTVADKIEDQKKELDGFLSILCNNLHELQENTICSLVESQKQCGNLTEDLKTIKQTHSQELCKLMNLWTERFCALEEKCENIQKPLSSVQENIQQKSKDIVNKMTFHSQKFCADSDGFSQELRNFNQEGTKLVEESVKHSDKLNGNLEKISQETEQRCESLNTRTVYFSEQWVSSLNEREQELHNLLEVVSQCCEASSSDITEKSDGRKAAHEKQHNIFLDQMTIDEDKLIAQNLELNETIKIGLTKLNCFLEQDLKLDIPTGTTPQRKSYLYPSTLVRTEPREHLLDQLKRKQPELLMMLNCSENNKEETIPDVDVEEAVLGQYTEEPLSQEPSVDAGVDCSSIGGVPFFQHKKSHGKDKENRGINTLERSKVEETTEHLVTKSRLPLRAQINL
Summary of the method: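 Gliding assays with other motors used His6-Eg5, His6-EGFP-HSET or K560 (truncated kinesin-1), with test compound at 24 µM or 100 µM. Frames were captured every 5 s for 1 min at 100×. Velocity was the distance travelled in 1 min, from ≥15 microtubules at each of three locations (n ≥ 50 per slide).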

IC50 [1]: 2.8 µM | inhibition of microtubule gliding, Eg5 [3]: neither substantially inhibited
Compound: COC(=O)c1ccc2c(c1)N(C)S(=O)(=O)c1cnc(SC)nc1-2 [Munesib-1, Methyl 6-methyl-2-(methylthio)-6H-benzo[c]pyrimido[4,5-e][1,2]thiazine-8-carboxylate 5,5-dioxide]
effect on spindle assembly in parental line [2]: little effect on the parental HeLa line
